Results taken from ChEMBL document CHEMBL5154715, “Phenolic Lipids Derived from Cashew Nut Shell Liquid to Treat Metabolic Diseases” (J Med Chem, 2022).
Active and inactive are the calls of the source. The calls are words filed in the database; no cut-off is given here.

Tests used:
[1] = Cmax in C57BL/6 mouse at 40 mg/kg, ip measured upto 24 hrs by LC-MS/MS analysis; type: ADME, organism-based; design: dose 40 mg/kg, time < 24 hrs, route ip; conditions: in vivo
Method in brief: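 Single IP dose in 5% DMSO/5% Tween-80/90% saline to WT male C57Bl/6 mice, 7–10 months old; n = 4 per time point. Saphenous sampling at 0.08–0.5 h, then terminal trunk blood at 1–6 h. Plasma extracted with methanol plus internal standard and analyzed by LC-MS/MS; mean ± SEM.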

[2] = target: T1, Peroxisome proliferator-activated receptor alpha (Mus musculus) (UniProt P23204); assay: Agonist activity at human PPARalpha in mouse hepatocytes assessed as induction of cd36 mRNA expression at 50 uM incubated for 16 hrs by quantitative real-time PCR analysis; type: cell-based; conditions: Hepatocyte, filed as agonist
T1 sequence (whole entry): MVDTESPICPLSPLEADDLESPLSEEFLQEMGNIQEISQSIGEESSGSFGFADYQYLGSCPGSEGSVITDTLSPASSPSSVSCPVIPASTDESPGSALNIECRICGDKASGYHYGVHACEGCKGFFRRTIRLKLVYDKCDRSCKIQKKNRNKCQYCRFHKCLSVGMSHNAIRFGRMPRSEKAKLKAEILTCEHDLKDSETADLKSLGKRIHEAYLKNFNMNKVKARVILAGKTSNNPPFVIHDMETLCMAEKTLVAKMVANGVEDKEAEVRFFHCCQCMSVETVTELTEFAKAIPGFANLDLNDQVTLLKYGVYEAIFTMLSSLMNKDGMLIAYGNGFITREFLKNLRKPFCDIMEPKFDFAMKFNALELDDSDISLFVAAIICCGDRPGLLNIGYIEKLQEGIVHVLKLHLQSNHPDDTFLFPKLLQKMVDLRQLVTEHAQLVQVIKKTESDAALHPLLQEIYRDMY
Method in brief: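 Collagenase-perfused mouse primary hepatocytes from WT mice, plated 2 h in attachment medium, overnight in M199 with 5% charcoal-stripped FBS and 1 nM insulin. Treated next day in serum-free M199 with 50 μM compound for 16 h. RNA qPCR (SYBR Green), comparative Ct method.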

[3] = Apparent oral clearance in C57BL/6 mouse at 100 mg/kg, po measured upto 24 hrs by LC-MS/MS analysis; type: ADME, organism-based; conditions: in vivo
Method in brief: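 Single oral dose given in peanut butter pellets to WT male C57Bl/6 mice acclimated 7 days to drug-free pellets; n = 4 per time point. Saphenous blood at 0.25–2 h, terminal collection at 4–38 h. Plasma extracted with methanol containing internal standard, LC-MS/MS with negative-ion ESI MRM. Parameters reported as mean ± SEM; Frel is oral vs IP.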

In the case of CCCCCCCCCCCCCCCc1cccc(OC(C)(C)C(=O)O)c1, the Cmax [1] was 102 µg/mL, the Activity [2] was “Active” and the CL/F [3] was 2.3 mL/min/kg.
